The record followed here is PubChem BioAssay.

Assay [1] is described as follows: hit retest on RPL19A-GFP reporter strain – cell-based, S. cerevisiae, flow cytometry, cherry picks, mother/daughter gates, confirmation (AID 2270;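 active = GFP response below 50% of the DMSO control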). Particulars: 3 h, at 10 µM, stronger effect = lower value, 100 = same GFP as DMSO wells.
Assay [2] can be described thus: yeast TOR pathway reporter LAP4-GFP change – cell-based, cherry picks, flow cytometry, mother/daughter gates, confirmation (AID 2271;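 active = GFP response above 150% of the DMSO control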;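 note: ratio of sample to DMSO plate mean so 100% equals DMSO level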). Conditions: S. cerevisiae LAP4-GFP strain, 3 h, at 10 µM, stronger effect = higher value, 100 means same as DMSO control. In short, it runs like this:
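material = Alexa 633-stained baker's yeast GFP-fusion strain | amount = 0.2 OD600 cells | schedule = 30 °C, 3 h compound incubation, rotating | signal = GFP by flow cytometry | measure = per-gate (all, mother, daughter) GFP response vs DMSO | controls = positive rapamycin (400 ng/mL), negative DMSO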
In general terms: A flow cytometer gives signals particle by particle.

The nature of assay [3]: TOR pathway reporter MEP2-GFP, retest of hits – S. cerevisiae, flow cytometry GFP, cherry picks, confirmation (AID 2272;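 active = GFP response above 150% of the DMSO control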;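 note: ratio of well signal to plate DMSO mean so 100% equals DMSO level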). Conditions: S. cerevisiae MEP2-GFP strain, 3 h, at 10 µM, stronger effect = higher value.
Assay [4] can be described thus: yeast AGP1-GFP fluorescence change, single-dose – cell-based, flow cytometry, S. cerevisiae, cherry picks, confirmation (AID 2273).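 Note: median GFP channel fluorescence over the whole cell population gate.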 Conditions: S. cerevisiae AGP1-GFP strain, 3 h, at 10 µM.
A short description of assay [5]: TOR pathway CIT2 reporter hit retest – S. cerevisiae, GFP fusion, cherry picks, mother/daughter gates, confirmation (AID 2274). Particulars: S. cerevisiae CIT2-GFP strain, flow cytometry, 3 h, at 10 µM, stronger effect = higher value.
Where [6] appears, read: measured here: daughter cell gate.
Where [7] appears, read: measured here: mother cell gate.
Setting [8] is: measured here: daughter cell gate response.
[9] abbreviates: measured here: mother cell gate response.

Active and inactive are the calls of the source.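 Rule for the calls, unless noted: active = GFP response above 150% of the DMSO level; inconclusive = fewer than 70 events counted for a yeast strain; inactive = the rest.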

Consider `CCc1nnc(NC(=O)c2ccc(S(=O)(=O)N(CC(C)C)CC(C)C)cc2)o1`, for which the GFP response vs DMSO in assay [1] was 101% (inactive); in assay [1] (setting [6]) it was 97.6%; in assay [1] (setting [7]), 102%; in assay [3] it was 101% (inactive). Besides, the figures for the GFP response relative to DMSO in assay [2], in assay [2] (setting [8]) and in assay [2] (setting [9]) were 98.2% (inactive), 97.5% and 97.3%, respectively. In addition, the GFP response, % of DMSO was 100% (inactive) in assay [4], 102% (inactive) in assay [5], 103% in assay [5] (setting [6]) and 101% in assay [5] (setting [7]).

For `Cc1ccc(/C=C2/SC(=S)N(C3CCCCC3)C2=O)o1`, the GFP response vs DMSO in assay [1] is 100% (inactive); in assay [1] (setting [6]), 100%; in assay [1] (setting [7]), 98.6%; in assay [3] it was 126% (inactive). Further, the figures for the GFP response relative to DMSO in assay [2], in assay [2] (setting [8]) and in assay [2] (setting [9]) were 157% (active), 145% and 161%, respectively. Besides, the GFP response, % of DMSO in assay [4] was 106% (inactive); in assay [5], 98.8% (inactive); in assay [5] (setting [6]) it was 101%; in assay [5] (setting [7]), 89.5%.

Take `Cc1ccccc1Oc1ncnc2oc(-c3ccccc3)cc12`: the GFP response vs DMSO is 100% (inactive) in assay [1], 98.9% in assay [1] (setting [6]), 101% in assay [1] (setting [7]) and 102% (inactive) in assay [3]. Also, the GFP response relative to DMSO in assay [2] is 96.7% (inactive); in assay [2] (setting [8]) it was 96%; in assay [2] (setting [9]), 97.2%. The GFP response, % of DMSO in assay [4] was 97.2% (inactive); in assay [5] it was 99.7% (inactive); in assay [5] (setting [6]), 99.1%; in assay [5] (setting [7]) it was 96.1%.

Turning to `Cc1cc(Cl)ccc1N1C(=O)CC(SCCC(=O)O)C1=O` (configuration not stated), the GFP response vs DMSO in assay [1] is 96.4% (inactive); in assay [1] (setting [6]), 97.6%; in assay [1] (setting [7]), 95.3%; in assay [3] it was 102% (inactive). Also, the GFP response relative to DMSO in assay [2] was 103% (inactive); in assay [2] (setting [8]), 102%; in assay [2] (setting [9]), 105%. For the same compound, the GFP response, % of DMSO was 97.8% (inactive) in assay [4], 103% (inactive) in assay [5], 103% in assay [5] (setting [6]) and 101% in assay [5] (setting [7]).

As for `Cc1ccc(C(=O)Oc2oc(-c3ccco3)nc2C=Nc2ccc(Cl)cc2)cc1`, the GFP response vs DMSO in assay [1] was 102% (inactive); in assay [1] (setting [6]) it was 98.3%; in assay [1] (setting [7]), 98.8%; in assay [3], 110% (inactive). Further, the GFP response relative to DMSO in assay [2] is 207% (active); in assay [2] (setting [8]), 168%; in assay [2] (setting [9]) it was 205%. Besides, the GFP response, % of DMSO in assay [4] was 93.8% (inactive); in assay [5], 106% (inactive); in assay [5] (setting [6]), 111%; in assay [5] (setting [7]), 98%.

Turning to `Cc1cc(OCC(=O)Nc2ccc(S(=O)(=O)N3CCN(C)CC3)cc2)ccc1Br`, the GFP response vs DMSO was 98% (inactive) in assay [1], 98.7% in assay [1] (setting [6]), 97.3% in assay [1] (setting [7]) and 101% (inactive) in assay [3]. Further, the GFP response relative to DMSO is 97.7% (inactive) in assay [2], 99% in assay [2] (setting [8]) and 97.4% in assay [2] (setting [9]). The GFP response, % of DMSO in assay [4] is 106% (inactive); in assay [5], 101% (inactive); in assay [5] (setting [6]) it was 101%; in assay [5] (setting [7]), 103%.

For the compound `CCOc1cc(/C=C2\N=C(C)OC2=O)cc(Br)c1OCC(=O)OC`, the GFP response vs DMSO in assay [1] was 98.2% (inactive); in assay [1] (setting [6]), 100%; in assay [1] (setting [7]), 96.9%; in assay [3] it was 102% (inactive). Further, the GFP response relative to DMSO in assay [2] was 133% (inactive); in assay [2] (setting [8]) it was 128%; in assay [2] (setting [9]), 134%. Further, the GFP response, % of DMSO was 94% (inactive) in assay [4], 99.3% (inactive) in assay [5], 102% in assay [5] (setting [6]) and 94.5% in assay [5] (setting [7]).

With `CCOc1ccc(N2C(=O)C(Cl)=C(Nc3ccccc3O)C2=O)cc1`, the GFP response vs DMSO was 97.4% (inactive) in assay [1], 98% in assay [1] (setting [6]), 98.1% in assay [1] (setting [7]) and 104% (inactive) in assay [3]. Also, the GFP response relative to DMSO was 103% (inactive) in assay [2], 99.3% in assay [2] (setting [8]) and 105% in assay [2] (setting [9]). Also, the GFP response, % of DMSO was 96.7% (inactive) in assay [4], 97.8% (inactive) in assay [5], 100% in assay [5] (setting [6]) and 95.6% in assay [5] (setting [7]).

Regarding `CCN1/C(=C/c2ccc3cc(C)ccc3[n+]2CC)Sc2ccc3sccc3c21`, the GFP response vs DMSO in assay [1] is 96.7% (inactive); in assay [1] (setting [6]), 74.3%; in assay [1] (setting [7]), 92.3%; in assay [3], 244% (active). The GFP response relative to DMSO in assay [2] is 316% (active); in assay [2] (setting [8]), 155%; in assay [2] (setting [9]), 287%. Besides, the GFP response, % of DMSO in assay [4] is 118% (inactive); in assay [5], 132% (inactive); in assay [5] (setting [6]) it was 110%; in assay [5] (setting [7]), 133%.

Turning to `Cc1ccc(N2C(=O)C(Cl)=C(NCc3ccccc3)C2=O)c(C)c1`, the GFP response vs DMSO in assay [1] was 96.2% (inactive); in assay [1] (setting [6]), 95.2%; in assay [1] (setting [7]), 97%; in assay [3], 101% (inactive). The values for the GFP response relative to DMSO in assay [2], in assay [2] (setting [8]) and in assay [2] (setting [9]) were 106% (inactive), 104% and 107%, respectively. In addition, the GFP response, % of DMSO in assay [4] is 100% (inactive); in assay [5] it was 94.4% (inactive); in assay [5] (setting [6]), 95.6%; in assay [5] (setting [7]) it was 94.4%.

As to `O=[N+]([O-])c1ccc(S(=O)(=O)c2cccc(C(F)(F)F)c2)nc1`, the GFP response vs DMSO was 81.9% (inactive) in assay [1], 92.5% in assay [1] (setting [6]), 75% in assay [1] (setting [7]) and 157% (inactive) in assay [3]. Also, the GFP response relative to DMSO is 240% (active) in assay [2], 180% in assay [2] (setting [8]) and 221% in assay [2] (setting [9]). The GFP response, % of DMSO is 122% (inactive) in assay [4], 128% (inactive) in assay [5], 149% in assay [5] (setting [6]) and 110% in assay [5] (setting [7]).

In the case of `CN1CCSc2ccc(C(=O)Nc3cccc(F)c3)cc21`, the GFP response vs DMSO is 95.2% (inactive) in assay [1], 91.8% in assay [1] (setting [6]), 96.7% in assay [1] (setting [7]) and 99.5% (inactive) in assay [3]. Also, the results for the GFP response relative to DMSO in assay [2], in assay [2] (setting [8]) and in assay [2] (setting [9]) were 120% (inactive), 115% and 121%, respectively. For the same compound, the GFP response, % of DMSO was 97.8% (inactive) in assay [4], 92.1% (inactive) in assay [5], 89% in assay [5] (setting [6]) and 91% in assay [5] (setting [7]).

As to `COc1ccc(NC(=S)NCCCCCC(=O)C[N+](=O)[O-])cc1`, the GFP response vs DMSO is 96% (inactive) in assay [1], 96.4% in assay [1] (setting [6]), 96.1% in assay [1] (setting [7]) and 98.3% (inactive) in assay [3]. Besides, the GFP response relative to DMSO in assay [2] is 90.2% (inactive); in assay [2] (setting [8]) it was 91.2%; in assay [2] (setting [9]), 89.7%. Further, the GFP response, % of DMSO was 98.7% (inactive) in assay [4], 99.7% (inactive) in assay [5], 101% in assay [5] (setting [6]) and 97.3% in assay [5] (setting [7]).

As to `O=S(=O)(CCN(CCS(=O)(=O)C(F)(F)F)CC1CCCO1)C(F)(F)F` (configuration not stated), the GFP response vs DMSO is 92.9% (inactive) in assay [1], 96.2% in assay [1] (setting [6]), 86.3% in assay [1] (setting [7]) and 118% (inactive) in assay [3]. Further, the GFP response relative to DMSO in assay [2] is 219% (active); in assay [2] (setting [8]) it was 179%; in assay [2] (setting [9]), 210%. The GFP response, % of DMSO in assay [4] was 94.5% (inactive); in assay [5], 111% (inactive); in assay [5] (setting [6]) it was 115%; in assay [5] (setting [7]), 96.8%.

Consider `O/C=c1\ccc2cccc3nc(C(F)(F)F)nc1c23`, for which the GFP response vs DMSO in assay [1] was 111% (inactive); in assay [1] (setting [6]), 111%; in assay [1] (setting [7]), 110%; in assay [3], 269% (active). The GFP response relative to DMSO in assay [2] is 172% (active); in assay [2] (setting [8]), 167%; in assay [2] (setting [9]), 178%. Besides, the GFP response, % of DMSO was 108% (inactive) in assay [4], 179% (active) in assay [5], 171% in assay [5] (setting [6]) and 181% in assay [5] (setting [7]).

In the case of `COc1ccc(C2CC(c3cccs3)=NN2S(=O)(=O)c2ccc(C)cc2)cc1` (configuration not stated), the GFP response vs DMSO is 98.7% (inactive) in assay [1], 99.1% in assay [1] (setting [6]), 98.6% in assay [1] (setting [7]) and 104% (inactive) in assay [3]. For the same compound, the GFP response relative to DMSO in assay [2] is 106% (inactive); in assay [2] (setting [8]) it was 105%; in assay [2] (setting [9]) it was 107%. In addition, the GFP response, % of DMSO was 106% (inactive) in assay [4], 106% (inactive) in assay [5], 106% in assay [5] (setting [6]) and 106% in assay [5] (setting [7]).

Turning to `COc1ccc(/C=C/C(=O)C2C(=O)C=C(C)OC2=O)cc1O` (configuration not stated), the GFP response vs DMSO in assay [1] is 101% (inactive); in assay [1] (setting [6]), 102%; in assay [1] (setting [7]), 101%; in assay [3], 112% (inactive). The GFP response relative to DMSO in assay [2] is 123% (inactive); in assay [2] (setting [8]), 118%; in assay [2] (setting [9]), 125%. For the same compound, the GFP response, % of DMSO in assay [4] is 101% (inactive); in assay [5] it was 101% (inactive); in assay [5] (setting [6]), 104%; in assay [5] (setting [7]), 96.8%.
